Test results as given in article PMC2962933 (Biochemistry, 2010).
Like-named read-outs stand apart in the source and are kept apart here.

Legend:
[1] = test system: TcY435A mutant of Tc-SAHH; test: cofactor content of isolated and reconstituted mutant enzyme; format: binding, Trypanosoma cruzi
How it was run: (§1)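 Apo-enzyme preparation: mutants expressed in E. coli were precipitated three times with 80% (v/v) acid ammonium sulfate plus 2–5 mM DTT (pH 2.92, 3.12, then 7.2). Pellets were redissolved in 50 mM phosphate pH 7.2 with 1 mM EDTA. Apo protein (10 mg/mL) was incubated with 1 mM NAD+ or NADH for 12 h at 4 °C, then purified by Superdex 200 gel filtration.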

[2] = test system: TcK431A mutant of Tc-SAHH; test: as above; format: binding, Trypanosoma cruzi
How it was run: as §1

[3] = biological target: T1, HsY430A mutant of Hs-SAHH (Homo sapiens, UniProt P23526, Y430A); test: cofactor content of isolated and reconstituted mutant enzyme; format: binding
T1 sequence (P23526 1-432 Y430A): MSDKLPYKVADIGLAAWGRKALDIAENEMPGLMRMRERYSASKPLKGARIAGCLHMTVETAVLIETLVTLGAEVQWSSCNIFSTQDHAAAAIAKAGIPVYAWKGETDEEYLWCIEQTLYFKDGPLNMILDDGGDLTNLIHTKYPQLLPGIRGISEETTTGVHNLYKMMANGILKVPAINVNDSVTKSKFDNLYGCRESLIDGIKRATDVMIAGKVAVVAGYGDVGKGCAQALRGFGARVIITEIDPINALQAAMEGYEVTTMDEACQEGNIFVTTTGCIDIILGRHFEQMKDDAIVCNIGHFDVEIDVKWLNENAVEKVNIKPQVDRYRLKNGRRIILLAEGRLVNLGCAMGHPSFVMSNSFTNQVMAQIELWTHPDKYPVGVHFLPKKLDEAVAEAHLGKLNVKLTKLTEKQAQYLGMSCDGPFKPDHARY

Hs-SAHH [4] = conditions: cited from earlier work
Hs-SAHH [5] = conditions: 23 °C, pH 7.4, cited from earlier work
Tc-SAHH [6] = conditions: 23 °C, pH 7.4, cited from earlier work
[7] = biological target: T1, HsY430A mutant of Hs-SAHH; test: association kinetics of NAD^+ with apo-enzyme; format: binding
Tc-SAHH [8] = conditions: cited from earlier work
[9] = biological target: T1, HsY430A mutant of Hs-SAHH; test: dissociation of NAD^+; format: binding
[10] = test system: TcY435A mutant of Tc-SAHH; test: dissociation of NAD^+; format: binding, Trypanosoma cruzi
[11] = biological target: TcY435A mutant of Tc-SAHH; test: association kinetics of NAD^+ with apo-enzyme; format: binding, Trypanosoma cruzi; conditions: 23 °C, pH 7.4
[12] = biological target: K431A mutant of Trypanosoma cruzi S-adenosylhomocysteine hydrolase (TcK431A) (Trypanosoma cruzi); test: SEC
[13] = biological target: Y435A mutant of Trypanosoma cruzi S-adenosylhomocysteine hydrolase (TcY435A) (Trypanosoma cruzi); test: SEC
SEC = biological target: the molecule itself; test: SEC
[14] = enzyme as isolated from the expression system, fluorescence
[15] = Table 2 (23 °C, pH 7.4), value is 10^6 x koff
[16] = binding to non-functional sites of apo-SAHH
[17] = read-out: Kf, binding to fully functional sites of holo-SAHH
[18] = read-out: Ko, binding to fully functional sites of apo-SAHH
[19] = enzyme as isolated from the expression system, HPLC

In the case of NC(=O)C1=CN([C@@H]2O[C@H](COP(=O)(O)OP(=O)(O)OC[C@H]3O[C@@H](n4cnc5c(N)ncnc54)[C@H](O)[C@@H]3O)[C@@H](O)[C@H]2O)C=CC1 [NADH, β-nicotinamide adenine dinucleotide, reduced form], the “occupancy after reconstitution of apo-enzyme with NADH” value (shortened to “occupancy … with NADH”) ([1]; attempted reconstitution) is reported as “no detectable occupancy”, the “active-site occupancy by NADH” value [1, 14] is reported as 90 ± 1% and the “occupancy … with NADH” value ([2]; attempted reconstitution) is reported as “no detectable occupancy”. For the same molecule, the “active-site occupancy by NADH” value [2, 14] was 1.30 ± 0.03%, the “occupancy … with NADH” value ([3]; 1 mM NADH, 12 h, 4 °C, fluorescence) was 94 ± 1% and the “active-site occupancy by NADH” value [3, 14] was 86 ± 5%.

In the case of NC(=O)C1=CN([C@@H]2O[C@H](COP(=O)(O)OP(=O)(O)OC[C@H]3O[C@@H](n4cnc5c(N)ncnc54)[C@H](O)[C@@H]3O)[C@@H](O)[C@H]2O)C=CC1 [NAD^+, β-nicotinamide adenine dinucleotide], the koff (Hs-SAHH [4]; 30 °C, pH 7.4, wild-type enzyme) is given as 1.9 ± 0.3 × 10^−5 s^−1, the “10^6koff” value (Hs-SAHH [4]; [15]) is given as 19 ± 3 s^−1 and the Ka (Hs-SAHH [5]; [16]) is given as 19 ± 8 µM. The “Kd, koff/(ka/Ka)” value (Hs-SAHH [5]) was 0.007 ± 0.003 µM, the “10^−3kon” value (Hs-SAHH [5]; value is 10^−3 x kon) was 1.9 ± 0.04 M^−1s^−1 and the Kd (Hs-SAHH [5]; read-out: Kd, koff/kon) was 0.01 ± 0.002 µM. For the same molecule, the Kd (Hs-SAHH [5]; [17]) was 1.4 ± 0.3 µM, the Kd (Hs-SAHH [5]; [18]) was 33 ± 4 µM and the “occupancy after reconstitution of apo-enzyme with NAD^+” value ([1]; attempted reconstitution) was “no detectable occupancy”. The “active-site occupancy by NAD^+” value [1, 19] was 18 ± 1%, the Ka (Tc-SAHH [6]; [16]) was 3.8 ± 0.6 µM and the “Kd, koff/(ka/Ka)” value (Tc-SAHH [6]) was 0.069 ± 0.018 µM. The “10^−3kon” value (Tc-SAHH [6]; value is 10^−3 x kon) was 0.68 ± 0.02 M^−1s^−1, the Kd (Tc-SAHH [6]; read-out: Kd, koff/kon) was 0.161 ± 0.03 µM and the Kd (Tc-SAHH [6]; [17]) was 1.8 ± 0.4 µM. The Kd (Tc-SAHH [6]; [18]) was 38 ± 9 µM, the “Kd, koff/(ka/Ka)” value ([7]; 23 °C, pH 7.4) was 0.75 ± 0.095 µM and the Ka ([7]; 23 °C, pH 7.4, binding to non-functional sites of apo-SAHH) was 17 ± 2 µM. The “n (Hill coefficient for Ko)” value ([7]; 23 °C, pH 7.4, fast-binding sites) was 0.9 ± 0.1, the “10^−3kon” value ([7]; 23 °C, pH 7.4, value is 10^−3 x kon) was 0.54 ± 0.04 M^−1s^−1 and the “decrease of the on-rate, mutant vs wild type” value ([7]; HsY430A vs Hs-SAHH) was 4 fold. The Kd ([7]; read-out: Kd, koff/kon, 23 °C, pH 7.4) was 0.784 ± 0.064 µM, the Kd ([7]; read-out: Kf, 23 °C, pH 7.4, binding to fully functional sites of holo-SAHH) was 2 ± 0.3 µM and the Kd ([7]; read-out: Ko, 23 °C, pH 7.4, binding to fully functional sites of apo-SAHH) was 432 ± 93 µM. The koff (Tc-SAHH [8]; 24 °C, pH 7.4, wild-type enzyme) was 1.1 ± 0.2 × 10^−4 s^−1, the “10^6koff” value (Tc-SAHH [8]; [15]) was 110 ± 20 s^−1 and the “occupancy after reconstitution of apo-enzyme with NAD^+” value ([2]; attempted reconstitution) was “no detectable occupancy”. For the same molecule, the “active-site occupancy by NAD^+” value [3, 19] was 30 ± 5%, the koff ([9]; 30 °C, pH 7.4) was 4.2 ± 0.1 × 10^−4 s^−1 and the “10^6koff” value [9, 15] was 420 ± 10 s^−1. For the same molecule, the koff ([10]; 24 °C, pH 7.4) was 2.8 ± 0.2 × 10^−2 s^−1, the “10^3koff” value ([10]; Table 2 (23 °C, pH 7.4), value is 10^3 x koff) was 28 ± 2 s^−1 and the “Kd, koff/(ka/Ka)” value [11] was 1000 ± 300 µM. For the same molecule, the kon [11] was 18 ± 2 M⁻¹ s⁻¹, the ka/Ka ([11]; binding and transformation of apo-sites to holo-sites) was 29 ± 9 M⁻¹ s⁻¹ and the Ka [11, 16] was 0.39 ± 0.04 mM. For the same molecule, the ka ([11]; transformation of non-functional apo-sites to functional holo-sites) was 11 ± 0.4 s⁻¹, the Kd ([11]; read-out: Kd, koff/kon) was 1600 ± 200 µM and the Kd [11, 17] was 200 ± 30 µM. The Kd [11, 18] was 2600 ± 1000 µM.

“K431A mutant of Trypanosoma cruzi S-adenosylhomocysteine hydrolase (TcK431A) (enzyme)” showed a stoichiometry N [12] of 4.

“Y435A mutant of Trypanosoma cruzi S-adenosylhomocysteine hydrolase (TcY435A) (enzyme)” showed a stoichiometry N [13] of 4.

B1: Y430A mutant of human S-adenosylhomocysteine hydrolase (HsY430A) (enzyme)
chain: T1 sequence (P23526 1-432 Y430A)
For B1, the “stoichiometry N” value (SEC) was 4.
